Data reported in ChEMBL document CHEMBL4145690, “Rational Design and Structure Validation of a Novel Peptide Inhibitor of the Adenomatous-Polyposis-Coli (APC)-Rho-Guanine-Nucleotide-Exchange-Factor-4 (Asef) Interaction” (J Med Chem, 2018).
*1 amine or outer side, *2 acyl side, *3 side chain or, on linkers, in order; H or OH if unused. Where a SMILES comes first, the peptide text is derived from it. [ ]: non-standard residue; d: D form. The star is where a group is joined. X4 = O=C(C1(N[*:1])C[C@@H]2CC[C@H]1C2)[*:2]; 2Nal = N[C@@H](Cc1ccc2ccccc2c1)C(=O)O; X3 = O=C(c1cc2c(s1)CN([*:1])CC2)[*:2]; Ala(cPent) = N[C@@H](CC1CCCC1)C(=O)O; Met(O2) = CS(=O)(=O)CC[C@H](N)C(=O)O; X2 = C=C(Br)C[C@H](N[*:1])C(=O)[*:2]; Cha = N[C@@H](CC1CCCCC1)C(=O)O; Cba = N[C@@H](CC1CCC1)C(=O)O; hLeu = CC(C)CC[C@H](N)C(=O)O; Ac8c = NC1(C(=O)O)CCCCCCC1; Cbz = O=C(OCc1ccccc1)*

Target: Adenomatous polyposis coli protein (Homo sapiens, UniProt P25054)
Assay: Binding affinity to APC protein (303 to 739 residues) (unknown origin) incubated for 60 mins followed by probe addition and measured after 60 mins by competitive fluorescence polarization assay; call rule not given here
In short: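 Peptide in DMSO preincubated with protein 60 min at room temperature with shaking; probe added, then 60 min more. Controls: blank, tracer only, complex only. IC50 from dose-response curves, mean of three independent experiments.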

Adenomatous polyposis coli protein, sequence (P25054 whole entry, the tested form may be a part): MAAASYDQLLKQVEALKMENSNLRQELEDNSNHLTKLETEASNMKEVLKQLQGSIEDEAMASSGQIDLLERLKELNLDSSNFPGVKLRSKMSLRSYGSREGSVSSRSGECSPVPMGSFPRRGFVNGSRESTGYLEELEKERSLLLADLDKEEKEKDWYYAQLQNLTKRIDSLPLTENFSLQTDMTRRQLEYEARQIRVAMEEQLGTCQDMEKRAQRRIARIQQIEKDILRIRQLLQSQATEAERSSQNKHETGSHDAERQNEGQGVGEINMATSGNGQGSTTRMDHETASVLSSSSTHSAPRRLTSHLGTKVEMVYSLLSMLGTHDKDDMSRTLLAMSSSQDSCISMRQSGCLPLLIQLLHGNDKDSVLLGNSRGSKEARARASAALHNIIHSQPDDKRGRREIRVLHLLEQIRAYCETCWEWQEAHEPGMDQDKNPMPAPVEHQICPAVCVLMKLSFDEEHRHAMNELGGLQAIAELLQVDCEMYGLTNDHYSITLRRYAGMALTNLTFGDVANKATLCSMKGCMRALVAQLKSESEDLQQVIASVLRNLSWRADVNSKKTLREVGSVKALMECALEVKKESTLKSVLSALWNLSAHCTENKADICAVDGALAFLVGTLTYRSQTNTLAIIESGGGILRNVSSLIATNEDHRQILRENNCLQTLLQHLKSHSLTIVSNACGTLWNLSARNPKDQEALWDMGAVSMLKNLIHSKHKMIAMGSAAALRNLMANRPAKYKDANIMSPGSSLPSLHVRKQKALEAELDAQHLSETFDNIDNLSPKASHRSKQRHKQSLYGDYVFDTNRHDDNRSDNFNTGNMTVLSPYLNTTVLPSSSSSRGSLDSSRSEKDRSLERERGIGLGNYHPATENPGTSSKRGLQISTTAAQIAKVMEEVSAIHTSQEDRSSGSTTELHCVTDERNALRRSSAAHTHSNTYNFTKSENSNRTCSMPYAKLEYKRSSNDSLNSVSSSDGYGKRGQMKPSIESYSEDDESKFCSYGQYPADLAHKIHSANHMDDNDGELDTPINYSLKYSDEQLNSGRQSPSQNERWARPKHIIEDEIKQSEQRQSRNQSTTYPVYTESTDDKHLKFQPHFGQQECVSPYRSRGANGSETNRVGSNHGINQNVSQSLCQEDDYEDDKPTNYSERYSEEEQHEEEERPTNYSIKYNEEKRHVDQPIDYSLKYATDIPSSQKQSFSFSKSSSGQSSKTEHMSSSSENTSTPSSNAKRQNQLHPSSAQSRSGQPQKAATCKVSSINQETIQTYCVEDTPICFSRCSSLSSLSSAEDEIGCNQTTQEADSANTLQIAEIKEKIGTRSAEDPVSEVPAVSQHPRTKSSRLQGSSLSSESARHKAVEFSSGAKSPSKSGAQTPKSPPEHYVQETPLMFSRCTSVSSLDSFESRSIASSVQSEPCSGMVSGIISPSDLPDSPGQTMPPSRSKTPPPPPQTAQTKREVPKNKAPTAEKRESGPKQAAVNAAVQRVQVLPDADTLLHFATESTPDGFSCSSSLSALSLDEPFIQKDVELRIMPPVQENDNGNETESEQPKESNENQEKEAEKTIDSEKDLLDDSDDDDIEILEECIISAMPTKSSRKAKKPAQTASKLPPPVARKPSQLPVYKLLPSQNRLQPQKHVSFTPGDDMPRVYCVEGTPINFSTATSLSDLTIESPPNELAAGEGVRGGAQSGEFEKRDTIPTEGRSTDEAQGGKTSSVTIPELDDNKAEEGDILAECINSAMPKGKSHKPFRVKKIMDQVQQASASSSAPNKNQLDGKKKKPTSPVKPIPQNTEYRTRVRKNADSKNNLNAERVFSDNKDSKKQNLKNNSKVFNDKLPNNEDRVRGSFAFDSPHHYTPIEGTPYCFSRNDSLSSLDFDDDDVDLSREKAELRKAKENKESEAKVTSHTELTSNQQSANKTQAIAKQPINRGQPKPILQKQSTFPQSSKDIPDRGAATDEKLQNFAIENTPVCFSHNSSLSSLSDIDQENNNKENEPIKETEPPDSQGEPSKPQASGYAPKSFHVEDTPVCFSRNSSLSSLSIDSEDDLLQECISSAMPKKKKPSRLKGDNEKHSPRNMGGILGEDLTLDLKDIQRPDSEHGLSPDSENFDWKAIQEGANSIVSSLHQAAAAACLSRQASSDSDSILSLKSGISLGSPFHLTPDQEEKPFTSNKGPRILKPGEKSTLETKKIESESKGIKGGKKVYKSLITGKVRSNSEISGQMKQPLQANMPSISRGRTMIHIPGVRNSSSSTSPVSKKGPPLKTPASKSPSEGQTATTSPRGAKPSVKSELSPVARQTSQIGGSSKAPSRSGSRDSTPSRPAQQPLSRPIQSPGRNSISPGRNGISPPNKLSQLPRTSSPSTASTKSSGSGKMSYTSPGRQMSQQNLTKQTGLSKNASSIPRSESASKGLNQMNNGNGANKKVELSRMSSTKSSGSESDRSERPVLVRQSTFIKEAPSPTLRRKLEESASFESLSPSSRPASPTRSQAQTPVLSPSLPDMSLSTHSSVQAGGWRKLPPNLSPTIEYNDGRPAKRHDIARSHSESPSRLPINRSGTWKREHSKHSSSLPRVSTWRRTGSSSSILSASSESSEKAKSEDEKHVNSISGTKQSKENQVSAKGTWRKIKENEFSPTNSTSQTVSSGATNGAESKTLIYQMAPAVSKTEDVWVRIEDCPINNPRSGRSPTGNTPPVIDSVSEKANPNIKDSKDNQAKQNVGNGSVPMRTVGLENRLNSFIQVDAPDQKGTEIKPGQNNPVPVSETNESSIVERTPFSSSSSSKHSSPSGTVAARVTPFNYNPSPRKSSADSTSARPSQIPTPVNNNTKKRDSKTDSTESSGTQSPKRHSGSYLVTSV

| SMILES | IC50 | Kd |
| --- | --- | --- |
| CC[C@H](C)[C@H](NC(=O)[C@H](CO)NC(=O)[C@H](CCC(=O)O)NC(=O)CNC(=O)[C@H](C)NC(=O)OCc1ccccc1)C(=O)N[C@@H](Cc1ccc(O)cc1)C(=O)N[C@@H](CCC(=O)O)C(N)=O (Cbz-AGESIYE-NH2) | 3.85 µM |  |
| C[C@H](NC(=O)OCc1ccccc1)C(=O)NCC(=O)N[C@@H](CCC(=O)O)C(=O)N[C@@H](CO)C(=O)N[C@@H](Cc1ccc(O)cc1)C(=O)N[C@@H](Cc1ccc(O)cc1)C(=O)N[C@@H](CCC(=O)O)C(N)=O (Cbz-AGESYYE-NH2) | 5.07 µM |  |
| C[C@H](NC(=O)OCc1ccccc1)C(=O)NCC(=O)N[C@@H](CCC(=O)O)C(=O)N1CCc2cc(C(=O)N[C@@H](Cc3ccc(O)cc3)C(=O)N[C@@H](CCC(=O)O)C(N)=O)sc2C1 (Cbz-AGE[X3]YE-NH2) |  | Not Active |
| C[C@H](NC(=O)OCc1ccccc1)C(=O)NCC(=O)N[C@@H](CCC(=O)O)C(=O)N[C@@H](C)C(=O)N[C@@H](CC1CCCC1)C(=O)N[C@@H](Cc1ccc(O)cc1)C(=O)N[C@@H](CCC(=O)O)C(N)=O (Cbz-AGEA[Ala(cPent)]YE-NH2) | 0.57 µM |  |
| CC(C)C[C@H](NC(=O)[C@H](CC(N)=O)NC(=O)[C@H](CCC(=O)O)NC(=O)CNC(=O)[C@H](C)NC(=O)OCc1ccccc1)C(=O)N[C@@H](Cc1ccc(O)cc1)C(=O)N[C@@H](CCC(=O)O)C(N)=O (Cbz-AGENLYE-NH2) | 5.19 µM |  |
| C[C@H](NC(=O)OCc1ccccc1)C(=O)NCC(=O)N[C@@H](CCC(=O)O)C(=O)N[C@@H](CO)C(=O)N[C@@H](CC1CCCC1)C(=O)N[C@@H](Cc1ccc(O)cc1)C(=O)N[C@@H](CCC(=O)O)C(N)=O (Cbz-AGES[Ala(cPent)]YE-NH2) | 0.62 µM |  |
| C[C@H](NC(=O)OCc1ccccc1)C(=O)NCC(=O)N[C@@H](CCC(=O)O)C(=O)N[C@@H](CO)C(=O)NCC(=O)N[C@@H](Cc1ccc(O)cc1)C(=O)N[C@@H](CCC(=O)O)C(N)=O (Cbz-AGESGYE-NH2) | 109 µM |  |
| C[C@H](NC(=O)OCc1ccccc1)C(=O)NCC(=O)N[C@@H](CCC(=O)O)C(=O)N[C@@H](CO)C(=O)N[C@@H](CC1CCCCC1)C(=O)N[C@@H](Cc1ccc(O)cc1)C(=O)N[C@@H](CCC(=O)O)C(N)=O (Cbz-AGES[Cha]YE-NH2) | 1.3 µM |  |
| C=C(Br)C[C@H](NC(=O)[C@H](CO)NC(=O)[C@H](CCC(=O)O)NC(=O)CNC(=O)[C@H](C)NC(=O)OCc1ccccc1)C(=O)N[C@@H](Cc1ccc(O)cc1)C(=O)N[C@@H](CCC(=O)O)C(N)=O (Cbz-AGES[X2]YE-NH2) | 1.82 µM |  |
| C[C@H](NC(=O)OCc1ccccc1)C(=O)NCC(=O)N[C@@H](CCC(=O)O)C(=O)N[C@@H](CO)C(=O)NC1(C(=O)N[C@@H](Cc2ccc(O)cc2)C(=O)N[C@@H](CCC(=O)O)C(N)=O)CCCCCCC1 (Cbz-AGES[Ac8c]YE-NH2) | 10.3 µM |  |
| CSCC[C@H](NC(=O)[C@H](CO)NC(=O)[C@H](CCC(=O)O)NC(=O)CNC(=O)[C@H](C)NC(=O)OCc1ccccc1)C(=O)N[C@@H](Cc1ccc(O)cc1)C(=O)N[C@@H](CCC(=O)O)C(N)=O (Cbz-AGESMYE-NH2) | 3.3 µM |  |
| CC(C)CC[C@H](NC(=O)[C@H](CO)NC(=O)[C@H](CCC(=O)O)NC(=O)CNC(=O)[C@H](C)NC(=O)OCc1ccccc1)C(=O)N[C@@H](Cc1ccc(O)cc1)C(=O)N[C@@H](CCC(=O)O)C(N)=O (Cbz-AGES[hLeu]YE-NH2) | 0.84 µM |  |
| CC(C)[C@H](NC(=O)[C@H](CO)NC(=O)[C@H](CCC(=O)O)NC(=O)CNC(=O)[C@H](C)NC(=O)OCc1ccccc1)C(=O)N[C@@H](Cc1ccc(O)cc1)C(=O)N[C@@H](CCC(=O)O)C(N)=O (Cbz-AGESVYE-NH2) | 12.4 µM |  |
| C[C@H](NC(=O)OCc1ccccc1)C(=O)NCC(=O)N[C@@H](CCC(=O)O)C(=O)N[C@@H](CO)C(=O)NC1(C(=O)N[C@@H](Cc2ccc(O)cc2)C(=O)N[C@@H](CCC(=O)O)C(N)=O)C[C@@H]2CC[C@H]1C2 (stereo partly drawn) (Cbz-AGES[X4]YE-NH2) | 128 µM |  |
| C[C@H](NC(=O)OCc1ccccc1)C(=O)NCC(=O)N[C@@H](CCC(=O)O)C(=O)N[C@@H](CO)C(=O)N[C@@H](CCS(C)(=O)=O)C(=O)N[C@@H](Cc1ccc(O)cc1)C(=O)N[C@@H](CCC(=O)O)C(N)=O (Cbz-AGES[Met(O2)]YE-NH2) | 5.73 µM |  |
| C[C@H](NC(=O)OCc1ccccc1)C(=O)NCC(=O)N[C@@H](CCC(=O)O)C(=O)N[C@@H](CO)C(=O)N[C@@H](CC1CCC1)C(=O)N[C@@H](Cc1ccc(O)cc1)C(=O)N[C@@H](CCC(=O)O)C(N)=O (Cbz-AGES[Cba]YE-NH2) | 1.53 µM |  |
| C[C@H](NC(=O)OCc1ccccc1)C(=O)NCC(=O)N[C@@H](CCC(=O)O)C(=O)N[C@@H](CO)C(=O)N[C@@H](Cc1ccc2ccccc2c1)C(=O)N[C@@H](Cc1ccc(O)cc1)C(=O)N[C@@H](CCC(=O)O)C(N)=O (Cbz-AGES[2Nal]YE-NH2) | 3.96 µM |  |
| CC(C)C[C@H](NC(=O)[C@H](CC(=O)O)NC(=O)[C@H](CCC(=O)O)NC(=O)CNC(=O)[C@H](C)NC(=O)OCc1ccccc1)C(=O)N[C@@H](Cc1ccc(O)cc1)C(=O)N[C@@H](CCC(=O)O)C(N)=O (Cbz-AGEDLYE-NH2) | 6.35 µM |  |
